The source made the active and inactive calls. The calls are words filed in the database; no cut-off is given here.
Columns and labels:
Cholinesterase = Cholinesterase (Equus caballus, UniProt P81908); experiment: Inhibition of equine serum BuChE using S-butyrylthiocholine iodide as susbtrate preincubated for 6 mins followed by substrate addition measured up to 3 mins by Ellman's method
PC-12 = experiment: Neuroprotective activity against H2O2-induced cell death in rat PC12 cells assessed as cell viability at 10 uM pretreated for 2 hrs followed by H2O2 addition measured after 30 mins by MTT assay (reference value: 49.6%); format: functional; conditions: read-out: Activity
[1] = target: T1, Amine oxidase [flavin-containing] A (Homo sapiens, UniProt P21397); experiment: Inhibition of recombinant human MAO-A expressed in baculovirus infected BTI insect cells at 12.5 uM using kynuramine as substrate measured after 30 mins by fluorescence based assay relative to control; conditions: 0.5 h
T1 sequence (P21397 whole entry): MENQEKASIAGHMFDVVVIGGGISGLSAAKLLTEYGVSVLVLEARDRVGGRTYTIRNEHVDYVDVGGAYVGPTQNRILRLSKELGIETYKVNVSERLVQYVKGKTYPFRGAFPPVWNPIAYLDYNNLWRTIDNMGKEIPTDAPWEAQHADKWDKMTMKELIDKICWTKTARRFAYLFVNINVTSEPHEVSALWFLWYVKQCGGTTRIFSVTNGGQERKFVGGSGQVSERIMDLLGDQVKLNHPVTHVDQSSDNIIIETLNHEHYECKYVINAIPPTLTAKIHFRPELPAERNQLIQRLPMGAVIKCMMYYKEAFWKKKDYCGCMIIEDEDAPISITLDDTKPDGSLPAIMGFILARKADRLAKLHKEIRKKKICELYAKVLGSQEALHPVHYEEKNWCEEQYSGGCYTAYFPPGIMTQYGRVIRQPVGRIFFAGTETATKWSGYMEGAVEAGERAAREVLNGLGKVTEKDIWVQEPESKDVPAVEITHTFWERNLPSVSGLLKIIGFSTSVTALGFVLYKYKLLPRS

[2] = target: Cholinesterase (Equus caballus) (UniProt P81908); experiment: Reversible inhibition of equine serum BuChE assessed as enzyme activity at 0.1 times IC50 using butyrylthiocholine iodide as substrate measured at 120 mins by Ellman's method relative to control; parameters: scale not given: the % may be the effect or the level left
Chain of Cholinesterase (Equus caballus) (P81908 whole entry): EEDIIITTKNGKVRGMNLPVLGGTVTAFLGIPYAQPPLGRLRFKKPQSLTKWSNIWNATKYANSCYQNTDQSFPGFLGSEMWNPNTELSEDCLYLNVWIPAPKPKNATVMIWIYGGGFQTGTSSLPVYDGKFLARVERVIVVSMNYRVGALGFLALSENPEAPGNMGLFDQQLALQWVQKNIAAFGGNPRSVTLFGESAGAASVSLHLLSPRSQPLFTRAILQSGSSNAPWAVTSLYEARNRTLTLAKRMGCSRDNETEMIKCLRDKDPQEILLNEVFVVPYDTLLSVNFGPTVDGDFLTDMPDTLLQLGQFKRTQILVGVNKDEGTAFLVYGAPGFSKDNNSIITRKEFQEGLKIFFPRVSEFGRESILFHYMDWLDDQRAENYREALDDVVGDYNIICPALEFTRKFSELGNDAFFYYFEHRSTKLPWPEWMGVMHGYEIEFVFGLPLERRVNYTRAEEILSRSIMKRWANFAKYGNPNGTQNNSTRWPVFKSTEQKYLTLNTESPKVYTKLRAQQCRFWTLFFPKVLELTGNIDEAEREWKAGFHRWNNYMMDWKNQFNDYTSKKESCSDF
How it was run: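 Reversibility tested by recovery of equine serum BuChE activity after dilution of inhibitor, with activity monitored over time up to 240 min by the Ellman method (DTNB read at 412 nm). Activity expressed relative to untreated control. Three independent experiments.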

in vitro = conditions: PAMPA, pH 7.4
[3] = Metal chelating activity of the compound assessed as formation of Zn2+-compound complex at 37.5 uM after 30 mins by UV-vis absorption spectra analysis
How it was run: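 Metal binding examined by plate-reader absorbance scan using CuCl2, ZnCl2, AlCl3, FeSO4, CuCl and Fe(NO3)3 as metal sources.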

Mus musculus = experiment: Reversal of scopolamine-induced memory cognitive memory impairment in Kunming mouse assessed as change in spontaneous alteration behavior at 23.4 mg/kg, ig pretreated for 30 mins followed by scopolamine challenge and after 30 mins by Y-maze test (reference value: 45.6%); format: functional
[4] = target: Acetylcholinesterase (AChE) (Electrophorus electricus, UniProt O42275); experiment: Inhibition of electric eel AChE at 25 uM using acetylthiocholine iodide as substrate incubated for 15 mins by Ellman's method relative to control; conditions: electric eel acetylcholinesterase (isolated enzyme), probe acetylthiocholine iodide
Chain of Acetylcholinesterase (AChE) (O42275 whole entry): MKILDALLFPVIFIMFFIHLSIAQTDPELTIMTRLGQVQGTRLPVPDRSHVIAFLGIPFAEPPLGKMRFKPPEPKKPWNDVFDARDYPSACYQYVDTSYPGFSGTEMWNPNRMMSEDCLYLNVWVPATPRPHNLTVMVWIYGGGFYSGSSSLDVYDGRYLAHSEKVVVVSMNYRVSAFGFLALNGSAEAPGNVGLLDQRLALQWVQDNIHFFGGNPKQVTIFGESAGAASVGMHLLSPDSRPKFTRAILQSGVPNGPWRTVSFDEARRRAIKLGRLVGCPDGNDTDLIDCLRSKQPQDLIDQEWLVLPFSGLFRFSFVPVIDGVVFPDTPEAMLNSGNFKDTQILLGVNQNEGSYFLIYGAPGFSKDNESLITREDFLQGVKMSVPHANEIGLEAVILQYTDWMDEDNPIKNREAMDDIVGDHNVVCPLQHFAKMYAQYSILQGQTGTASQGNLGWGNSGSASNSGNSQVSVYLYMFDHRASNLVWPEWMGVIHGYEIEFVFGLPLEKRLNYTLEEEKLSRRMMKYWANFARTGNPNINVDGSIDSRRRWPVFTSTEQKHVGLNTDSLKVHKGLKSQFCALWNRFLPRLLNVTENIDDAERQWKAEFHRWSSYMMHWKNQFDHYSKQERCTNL

Chain of Cholinesterase (P81908 whole entry): as the sequence (P81908 whole entry) above

## CCN(C)C(=O)Oc1cccc(/C=C/C(=O)c2ccccc2O)c1
Cholinesterase
  IC50: 3.1 µM
PC-12
  viability at 10 µM: 78.3%
[1]
  inhibition at 12.5 µM: 16.4%
[2]
  Activity: < 75.1%
In vitro
  Papp at 100 ug/ml: 157 nm/s
[3]
  Activity: inactive
Mus musculus
  Activity: 59.5%
[4]
  inhibition at 0.25 h, 25 µM: 26.2%
